What was measured:
[1] = substrate: Nc1ncnc2c1ncn2C1OC(CO)C=C1O; test: (§1) Michaelis constant was determined against mammalian Adenosine deaminase
Outline: (§2)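 Calf intestinal mucosa adenosine deaminase (EC 3.5.4.4), 0.15–0.24 unit depending on substrate. Substrate 15–200 μM in phosphate buffer pH 7.4 at 25 °C. Deamination followed by UV absorbance at 265 nm. Each reaction medium was checked by TLC or UV to confirm the deaminated substrate was the sole product.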

[2] = substrate: Nc1ncnc2c1ncn2[C@@H]1O[C@H](CO)[C@@H](O)[C@H]1O; test: as §1; outline: as §2
[3] = substrate: Nc1ncnc2c1ncn2[C@@H]1O[C@H](CO)C=C1F; test: as §1; outline: as §2

B1: Adenosine deaminase (Homo sapiens), P00813 (protein)
chain: MAQTPAFDKPKVELHVHLDGSIKPETILYYGRRRGIALPANTAEGLLNVIGMDKPLTLPDFLAKFDYYMPAIAGCREAIKRIAYEFVEMKAKEGVVYVEVRYSPHLLANSKVEPIPWNQAEGDLTPDEVVALVGQGLQEGERDFGVKARSILCCMRHQPNWSPKVVELCKKYQQQTVVAIDLAGDETIPGSSLLPGHVQAYQEAVKSGIHRTVHAGEVGSAEVVKEAVDILKTERLGHGYHTLEDQALYNRLRQENMHFEICPWSSYLTGAWKPDTEHAVIRLKNDQANYSLNTDDPLIFKSTLDTDYQMTKRDMGFTEEEFKRLNINAAKSSFLPEDEKRELLDLLYKAYGMPPSASAGQNL
Protein B1 has a Km [1] of 30 µM, a Km [2] of 5 µM and a Km [3] of 23 µM.
